The values that follow come from ChEMBL document CHEMBL1122175, “Pentasubstituted quercetin analogues as selective inhibitors of particulate 3':5'-cyclic-AMP phosphodiesterase from rat brain” (J Med Chem, 1982).

Each structure is given as a SMILES string. Bounds are passed on as bounds.

In one assay the target is Phosphodiesterase 1 (Rattus norvegicus, UniProt Q63421+Q9EPR9+Q01066). Description: Inhibition of rat brain cytosolic cGMP phosphodiesterase. The essentials: (§1)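 Rat brains without cerebellum were homogenized in 0.32 M sucrose, 5 mM Tris-HCl pH 7.5, 1 mM MgCl2, 0.1 mM DTT. After a 1000g spin and a high-speed spin, the supernatant was dialyzed overnight against 20 mM Tris-HCl pH 7.5, 1 mM MgCl2, 0.1 mM DTT. Assay used 0.25 µM cAMP or cGMP in triplicate at 30 °C.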

The target in assay [1] is T1, cGMP-dependent 3',5'-cyclic phosphodiesterase (Rattus norvegicus, UniProt Q01062).
T1 sequence (Q01062 whole entry): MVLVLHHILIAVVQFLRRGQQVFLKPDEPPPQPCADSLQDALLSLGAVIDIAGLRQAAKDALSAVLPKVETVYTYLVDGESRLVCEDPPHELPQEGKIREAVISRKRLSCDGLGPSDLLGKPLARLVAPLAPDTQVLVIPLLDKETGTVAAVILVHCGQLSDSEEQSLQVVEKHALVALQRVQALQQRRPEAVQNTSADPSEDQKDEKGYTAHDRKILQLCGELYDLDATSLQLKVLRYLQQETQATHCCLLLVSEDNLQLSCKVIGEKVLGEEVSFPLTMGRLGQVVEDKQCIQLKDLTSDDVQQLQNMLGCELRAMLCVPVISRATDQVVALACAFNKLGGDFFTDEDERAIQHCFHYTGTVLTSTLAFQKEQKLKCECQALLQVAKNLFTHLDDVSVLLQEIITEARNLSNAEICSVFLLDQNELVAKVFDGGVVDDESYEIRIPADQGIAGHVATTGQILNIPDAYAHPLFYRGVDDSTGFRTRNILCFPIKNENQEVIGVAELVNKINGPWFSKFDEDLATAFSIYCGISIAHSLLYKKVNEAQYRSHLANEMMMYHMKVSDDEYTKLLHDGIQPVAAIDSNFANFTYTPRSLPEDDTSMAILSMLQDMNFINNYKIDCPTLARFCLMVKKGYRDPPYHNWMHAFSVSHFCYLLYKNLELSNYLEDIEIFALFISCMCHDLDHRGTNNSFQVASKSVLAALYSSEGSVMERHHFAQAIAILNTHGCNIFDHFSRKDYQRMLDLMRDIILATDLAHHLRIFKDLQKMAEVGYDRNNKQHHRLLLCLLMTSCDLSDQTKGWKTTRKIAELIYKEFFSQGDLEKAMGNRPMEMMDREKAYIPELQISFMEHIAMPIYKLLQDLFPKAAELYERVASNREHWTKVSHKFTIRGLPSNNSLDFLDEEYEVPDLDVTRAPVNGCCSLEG
Nature of the assay: Inhibition of rat brain particulate cGMP phosphodiesterase. Summed up: (§2)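 The particulate enzyme was the washed high-speed pellet, rehomogenized in sucrose buffer, then resuspended and dialyzed overnight in 20 mM Tris-HCl pH 7.5, 1 mM MgCl2, 0.1 mM DTT, and stored at -20 °C. Hydrolysis of 0.25 µM cAMP or cGMP was assayed at 30 °C in triplicate.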

A short description of assay [2]: Inhibition of rat brain cytosolic cAMP phosphodiesterase. To be noted: read-out: I 50. Summed up: as §1
For assay [3], the species on record is Rattus norvegicus. Description: Relative inhibition of cAMP and cGMP hydrolysis by cytosolic phosphodiesterase.
Assay [4] is filed under the species Rattus norvegicus. Nature of the assay: Relative inhibition of cAMP and cGMP hydrolysis by particulate phosphodiesterase.
Assay [5] is described as follows: Inhibition of rat brain particulate cAMP phosphodiesterase. To be noted: read-out: I 50.
Assay [6] has as its target T1, cGMP-dependent 3',5'-cyclic phosphodiesterase. Nature of the assay: Inhibition of rat brain particulate cGMP phosphodiesterase (Inactive). Summed up: as §2
Assay [7] is described as follows: Inhibition of rat brain particulate cAMP phosphodiesterase (Inactive). Summed up: as §2
Assay [8] in a line: Inhibition of rat brain cytosolic cAMP phosphodiesterase (Inactive). Summed up:
as §1

Assay [9] is described as follows: Inhibition of rat brain particulate cAMP phosphodiesterase. As to conditions: read-out: I50; call rule not given here. Summed up:
as §2

In assay [10] the target is T1, cGMP-dependent 3',5'-cyclic phosphodiesterase. Nature of the assay: Inhibition of rat brain particulate cGMP phosphodiesterase (inactive). The essentials:
as §2

A short description of assay [11]: Inhibition of rat brain particulate cAMP phosphodiesterase (inactive). The essentials:
as §2

A short description of assay [12]: Inhibition of rat brain cytosolic cAMP phosphodiesterase (inactive). The essentials:
as §1

For the compound `O=c1c(OCCBr)c(-c2ccc(OCCBr)c(OCCBr)c2)oc2cc(OCCBr)cc(OCCBr)c12`, the I 50 on Phosphodiesterase 1 was 10000 µM. The figures for the IC50 in assay [1] (read-out: I 50), in assay [2] and in assay [5] were 24.5 µM, 500 µM and 18 µM, respectively. The Ratio in the assay listed under Rattus norvegicus [3] worked out at 0.05; in the assay listed under Rattus norvegicus [4], 0.73.

`CCCOc1cc(OCCC)c2c(=O)c(OCCC)c(-c3ccc(OCCC)c(OCCC)c3)oc2c1`: the “I 50” value in [6], in assay [7] and in [8] was “Not Active” each time.

Take `CCOC(=O)COc1c(-c2ccc(OCC)c(OCC)c2)oc2cc(OCC)cc(OCC)c2c1=O`: the “I 50” value in [6], in assay [7] and in assay [8] was “Not Active” in each case.

In the case of `CCOc1cc(O)c2c(=O)c(OCC)c(-c3ccc(OCC)c(OCC)c3)oc2c1`, the “I 50” value in assay [6], in assay [7] and in assay [8] was “Not Active” in each case.

Turning to `COc1cc(OC)c2c(=O)c(OC)c(-c3ccc(OC)c(OC)c3)oc2c1`, at Phosphodiesterase 1, the “I 50” value was more than 1000 µM. Also, the IC50 in assay [1] (read-out: I 50) was 96 µM; in assay [2] it was 6.3 µM; in [5], 10.2 µM. Besides, the Ratio in the assay listed under Rattus norvegicus [3] was less than 0.008; in the assay filed under Rattus norvegicus [4], 0.1.

`CCOC(=O)COc1cc(OCC)cc2oc(-c3ccc(OCC)c(OCC)c3)c(OCC)c(=O)c12`: the “I 50” value on Phosphodiesterase 1 is more than 1000 µM. Further, the IC50 worked out at 700 µM in assay [1] (read-out: I 50), 80 µM in assay [2] and 8.3 µM in assay [5]. Also, the Ratio is less than 0.08 in the assay filed under Rattus norvegicus [3] and 0.01 in the assay listed under Rattus norvegicus [4].

For `CCC(=O)Oc1cc(OC(=O)CC)c2c(=O)c(OC(=O)CC)c(-c3ccc(OC(=O)CC)c(OC(=O)CC)c3)oc2c1`, the “I 50” value in [6] and in assay [8] was “Not Active” each time.

On to `CCOc1cc(OCC(=O)O)c2c(=O)c(OCC)c(-c3ccc(OCC)c(OCC)c3)oc2c1`, for which the “I 50” value at Phosphodiesterase 1 came to 63 µM. For the same compound, the IC50 was determined as 48 µM in assay [1] (read-out: I 50), 20 µM in assay [2] and 16 µM in [5]. Moreover, the Ratio in the assay listed under Rattus norvegicus [3] and in the assay filed under Rattus norvegicus [4] was 0.32 in each case.

Consider `CCCOc1ccccc1-c1nc2[nH]nnc2c(=O)[nH]1` [ZAPRINAST], for which, at Phosphodiesterase 1, the I 50 is 93.3 µM. Besides, the figures for the IC50 in assay [2] and in [9] were 66.1 µM and 74.1 µM, respectively. Further, the results for the Ratio in the assay filed under Rattus norvegicus [3] and in the assay filed under Rattus norvegicus [4] were 0.71 and 1.17, respectively.

In the case of `CCOc1cc(OCC)c2c(=O)c(OCC(=O)O)c(-c3ccc(OCC)c(OCC)c3)oc2c1`, the “I 50” value at Phosphodiesterase 1 is more than 1000 µM. In addition, the results for the IC50 in assay [1] (read-out: I 50), in assay [2] and in assay [5] were 71 µM, 10 µM and 22 µM, respectively. Also, the Ratio in the assay listed under Rattus norvegicus [3] was less than 0.01; in the assay filed under Rattus norvegicus [4], 0.31.

Regarding `CCCC(=O)Oc1cc(OC(=O)CCC)c2c(=O)c(OC(=O)CCC)c(-c3ccc(OC(=O)CCC)c(OC(=O)CCC)c3)oc2c1`, the “I 50” value in assay [6], in assay [7] and in [8] was “Not Active” each time.

For `CC(=O)Oc1cc(OC(C)=O)c2c(=O)c(OC(C)=O)c(-c3ccc(OC(C)=O)c(OC(C)=O)c3)oc2c1`, the figures for the IC50 in assay [1] (read-out: I 50), in [2] and in assay [5] were 275 µM, 355 µM and 126 µM, respectively. Besides, in the assay filed under Rattus norvegicus [4], the Ratio was 0.46.

Compound `CCOc1cc(OCC)c2c(=O)c(OCC)c(-c3ccc(OCC)c(OCC)c3)oc2c1` displayed an I 50 on Phosphodiesterase 1 of more than 10000 µM. The IC50 in assay [1] (read-out: I 50) was determined as 350 µM; in assay [2] it was 70 µM; in assay [5] it was 7.7 µM. The Ratio was less than 0.007 in the assay filed under Rattus norvegicus [3] and 0.02 in the assay listed under Rattus norvegicus [4].

Turning to `O=c1c(O)c(-c2ccc(O)c(O)c2)oc2cc(O)cc(O)c12` [QUERCETIN], the “I 50” value on Phosphodiesterase 1 is 275 µM. In addition, the results for the IC50 in assay [1] (read-out: I 50), in assay [2] and in [5] were 81.3 µM, 87 µM and 20 µM, respectively. Besides, the Ratio in the assay filed under Rattus norvegicus [3] is 0.32; in the assay listed under Rattus norvegicus [4], 0.24.

`CCOc1cc(OCC)c2c(=O)c(O)c(-c3ccc(OCC)c(OCC)c3)oc2c1`: the “I 50” value in [6], in [7] and in [8] was “Not Active” each time.

On to `CCOc1cc(OCCBr)c2c(=O)c(OCC)c(-c3ccc(OCC)c(OCC)c3)oc2c1`, for which the “I 50” value on Phosphodiesterase 1 is more than 1000 µM. Further, the IC50 in assay [1] (read-out: I 50) is 96 µM; in [2], 40 µM; in [5], 17 µM. Further, the Ratio in the assay filed under Rattus norvegicus [3] was less than 0.04; in the assay filed under Rattus norvegicus [4], 0.18.

For the compound `CCOc1cc(OCC)c2c(=O)c(OCCO)c(-c3ccc(OCC)c(OCC)c3)oc2c1`, the “I 50” value in assay [6], in assay [7] and in assay [8] was “Not Active” throughout.

On Phosphodiesterase 1, `CCOc1cc(OCCN(CC)CC)c2c(=O)c(OCC)c(-c3ccc(OCC)c(OCC)c3)oc2c1` gave an I 50 of 58 µM. Further, the IC50 came to 80 µM in assay [1] (read-out: I50), 35 µM in assay [2] and 10 µM in [9]. The Ratio in the assay filed under Rattus norvegicus [3] came out at 0.6; in the assay filed under Rattus norvegicus [4], 0.11.

`CCCCOc1cc(CC2CNC(=O)N2)ccc1OC` (stereo not drawn) [RO-201724] had an I 50 on Phosphodiesterase 1 of more than 1000 µM. Also, the IC50 in [1] (read-out: I 50) stood at 10000 µM; in assay [2], 1660 µM; in assay [5], 74.1 µM. Also, the results for the Ratio in the assay listed under Rattus norvegicus [3] and in the assay listed under Rattus norvegicus [4] were 0.16 and 0.007, respectively.

Consider `CCOC(=O)COc1cc(OCC(=O)OCC)c2c(=O)c(OCC(=O)OCC)c(-c3ccc(OCC(=O)OCC)c(OCC(=O)OCC)c3)oc2c1`, for which the “I 50” value in assay [6], in assay [7] and in assay [8] was “Not Active” in each case.

In the case of `CCCOc1ccccc1-c1nc2nn[nH]c2c(=O)[nH]1` [ZAPRINAST], the IC50 in assay [1] (read-out: I50) amounted to 63.1 µM.

Regarding `O=c1c(OCCO)c(-c2ccc(OCCO)c(OCCO)c2)oc2cc(OCCO)cc(OCCO)c12`, the “I 50” value at Phosphodiesterase 1 was 2800 µM. Besides, the IC50 in assay [1] (read-out: I 50) was 1300 µM; in assay [2], 470 µM; in [5] it was 69 µM. The Ratio was 0.17 in the assay filed under Rattus norvegicus [3] and 0.05 in the assay filed under Rattus norvegicus [4].

In turn, `CCOc1cc(OCC)c2c(=O)c(OCCN(CC)CC)c(-c3ccc(OCC)c(OCC)c3)oc2c1` displayed an I 50 at Phosphodiesterase 1 of 47 µM. For the same compound, the IC50 in [1] (read-out: I50) stood at 126 µM; in assay [2], 37 µM; in assay [9] it was 20 µM. Moreover, the Ratio was 0.79 in the assay filed under Rattus norvegicus [3] and 0.16 in the assay filed under Rattus norvegicus [4].

Turning to `O=C(O)COc1cc(OCC(=O)O)c2c(=O)c(OCC(=O)O)c(-c3ccc(OCC(=O)O)c(OCC(=O)O)c3)oc2c1`, the “I 50” value in assay [10], in assay [11] and in assay [12] was “Not Active” in each case.
